Test [1] deals with T1, 3-beta-hydroxysteroid-Delta(8),Delta(7)-isomerase (Cavia porcellus, UniProt Q60490).
T1 sequence (Q60490 whole entry): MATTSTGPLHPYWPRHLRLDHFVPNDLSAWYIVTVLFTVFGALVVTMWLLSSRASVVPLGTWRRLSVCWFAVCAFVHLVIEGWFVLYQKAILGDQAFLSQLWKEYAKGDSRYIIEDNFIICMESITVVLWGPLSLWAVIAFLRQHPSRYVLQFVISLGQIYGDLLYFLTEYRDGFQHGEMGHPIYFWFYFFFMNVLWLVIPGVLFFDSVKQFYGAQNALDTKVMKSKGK
The test can be described thus: Displacement of [3H](-)-(S)-emopamil from EBP in guinea pig liver membrane. In kind it is cell membranes. The gist of the method: (§1)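 Radioligand displacement run by previously published methods, EBP per Moebius and σ1/σ2 per Matsumoto. Tissues from male Dunkin guinea pigs and Wistar Hannover rats (250–300 g). IC50 from six to nine drug concentrations in two or three experiments, samples in duplicate.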
(Displacement assays read how much labelled ligand stays bound in the presence of the test substance.)

The test system of test [2] is PC-3. The test can be described thus: Cytotoxicity against human PC3 cells assessed as LDH release at 100 uM after 24 hrs relative to untreated control. Type of test: functional. In a few lines: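 PC-3 cells exposed to test compound for 24 h at 37 °C, 5% CO2. LDH release into the medium was measured fluorimetrically (ex 560/em 590 nm) after 10 min with substrate mix at room temperature, then stop solution. Total LDH taken from lysed untreated wells. % cytotoxicity = 100 × (treated medium LDH − background)/(total LDH − background).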
(Release of lactate dehydrogenase indicates damage to the cell membrane.)

Test [3] is described as follows: Selectivity ratio of Ki for sigma 2 receptor in rat liver membrane to Ki for EBP in guinea pig liver membrane. In kind it is cell membranes.
The target of test [4] is Sigma non-opioid intracellular receptor 1 (Cavia porcellus, UniProt Q60492). Nature of the test: Displacement of [3H](+)-pentazocine from sigma 1 receptor in guinea pig brain membrane without cerebellum. In kind it is cell membranes. In a few lines: as §1
Sequence of Sigma non-opioid intracellular receptor 1 (Q60492 whole entry): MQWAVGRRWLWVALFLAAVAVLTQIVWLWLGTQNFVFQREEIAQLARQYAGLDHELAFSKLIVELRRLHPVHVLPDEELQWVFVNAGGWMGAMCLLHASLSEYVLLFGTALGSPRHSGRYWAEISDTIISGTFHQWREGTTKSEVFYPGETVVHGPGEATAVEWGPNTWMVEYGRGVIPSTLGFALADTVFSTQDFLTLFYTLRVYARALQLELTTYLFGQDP
Test [5] deals with PC-3. The test can be described thus: Antiproliferative activity against human PC3 cells expressing EBP after 48 hrs by MTT assay. Type of test: functional, cell-based. The gist of the method:
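MTT read-out at 48 h in PC-3 cells grown in RPMI 1640 with 10% FBS, 2 mM glutamine, penicillin/streptomycin, 37 °C, 5% CO2. 10 000 cells/well seeded day 1, drugs added day 2 over 1–100 µM (150 or 300 µM for some references). Solvent controls included. MTT 0.5 mg/mL for 3 h, formazan dissolved in DMSO, absorbance at 570 and 630 nm.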

A short description of test [6]: Displacement of [3H]-DTG from sigma 2-type opioid receptor in rat liver membrane in presence of (+)-pentazocine. Type of test: cell membranes. In a few lines:
as §1

For the next test, the species on record is Cavia porcellus. The test can be described thus: Selectivity ratio of Ki for sigma 1 receptor in guinea pig brain membrane without cerebellum to Ki for EBP in guinea pig liver membrane. Type of test: cell membranes.

On to `COc1cccc([C@H]2CC[C@H](N3CCN(c4ccccn4)CC3)CC2)c1`, for which the Ki (in general, a dissociation constant, usually derived from enzyme kinetics or from competition with a known ligand) in test [1] is 16.2 nM; in test [4] it was 24.8 nM; in test [6], 21.9 nM. In the test on PC-3 [2], the Activity was below 10%. In test [3], the Ratio Ki stood at 2. In addition, it took 23000 nM to reach a half-maximal effect in the test with PC-3 [5] (EC50).
As to `COc1ccccc1[C@H]1CC[C@H](N2CCN(c3ccccn3)CC2)CC1`, the Ki in test [1] came to 13.5 nM; in test [4], 2.86 nM; in test [6] it was 30 nM. Moreover, the Activity with PC-3 [2] is below 10%. Further, the Ratio Ki in test [3] was determined as 1.3.
For the compound `Clc1ccccc1[C@H]1CC[C@@H](N2CCN(c3ccccn3)CC2)CC1`, the Ki in test [1] amounted to 85.1 nM; in test [4] it was 1090 nM; in test [6], 150 nM. Moreover, the Activity in the test on PC-3 [2] is given as below 10%. In addition, the Ratio Ki in the test filed under Cavia porcellus is 13; in test [3] it was 1.8.
With `Cc1cccc(C)c1C1=CCC(N2CCN(c3ccccn3)CC2)CC1` (racemic), the results for the Ki in test [1], in test [4] and in test [6] were 46.7 nM, 177 nM and 113 nM, respectively. In addition, the Activity in the test on PC-3 [2] was below 10%. Besides, the Ratio Ki in the test listed under Cavia porcellus came out at 3.8; in test [3] it was 2.4.
Regarding `Cc1cccc(C)c1[C@H]1CC[C@@H](N2CCN(c3ccccn3)CC2)CC1`, the Ki in test [1] turned out to be 33.1 nM; in test [4], 6.32 nM; in test [6], 60.2 nM. Also, the Activity in the test with PC-3 [2] was below 10%. The figures for the Ratio Ki (in the test listed under Cavia porcellus; in test [3]) were 0.2 and 1.8, respectively.
As for `COc1cccc(OC)c1[C@H]1CC[C@H](N2CCN(c3ccccn3)CC2)CC1`, the inhibition constant Ki in test [1] worked out at 7 nM; in test [4] it was 215 nM; in test [6], 25 nM. The Activity in the test on PC-3 [2] was below 10%. For the same compound, the Ratio Ki in the test filed under Cavia porcellus was found to be 31; in test [3] it was 3.6.
For the compound `c1ccc([C@H]2CC[C@@H](N3CCN(c4ccccn4)CC3)CC2)cc1`, the Ki was 49.2 nM in test [1], 802 nM in test [4] and 62 nM in test [6]. In the test with PC-3 [2], the Activity is recorded as below 10%. Moreover, the Ratio Ki in the test listed under Cavia porcellus was 16; in test [3], 1.3.
Turning to `Cc1ccccc1[C@H]1CC[C@@H](N2CCN(c3ccccn3)CC2)CC1`, the Ki came to 5 nM in test [1], 1000 nM in test [4] and 71 nM in test [6]. Moreover, the Activity in the test on PC-3 [2] is reported as below 10%. Also, the Ratio Ki in the test listed under Cavia porcellus was found to be 200; in test [3], 14. Also, the EC50 (usually the concentration that produces a half-maximal response) with PC-3 [5] amounted to 38000 nM.
Regarding `COc1ccc2c(c1)CCC(CN1CCN(c3ccccn3)CC1)C2` (configuration not stated), the Ki is 32.1 nM in test [1], 358 nM in test [4] and 1250 nM in test [6]. Moreover, in the test on PC-3 [2], the Activity is reported as below 10%.
Take `Cc1ccccc1[C@H]1CC[C@H](N2CCN(c3ccccn3)CC2)CC1`: the Ki in test [1] was 9.04 nM; in test [4], 30.7 nM; in test [6], 29.6 nM. Also, the Activity in the test on PC-3 [2] is on record as below 10%. The results for the Ratio Ki (in the test filed under Cavia porcellus; in test [3]) were 3.4 and 3.3, respectively.
For `c1ccc([C@H]2CC[C@H](N3CCN(c4ccccn4)CC3)CC2)cc1`, the Ki in test [1] stood at 16.8 nM; in test [4], 104 nM; in test [6], 26.9 nM. In the test on PC-3 [2], the Activity was below 10%. Also, the Ratio Ki in the test filed under Cavia porcellus turned out to be 6; in test [3] it was 1.6.
For `Clc1ccccc1[C@H]1CC[C@H](N2CCN(c3ccccn3)CC2)CC1`, the Ki is 7.21 nM in test [1], 190 nM in test [4] and 29.1 nM in test [6]. For the same compound, the Activity in the test on PC-3 [2] is recorded as below 10%. Besides, the figures for the Ratio Ki (in the test listed under Cavia porcellus; in test [3]) were 26 and 4, respectively.
`COc1cccc(OC)c1[C@H]1CC[C@@H](N2CCN(c3ccccn3)CC2)CC1`: the results for the Ki in test [1], in test [4] and in test [6] were 4.95 nM, above 6000 nM and 687 nM, respectively. For the same compound, in the test with PC-3 [2], the Activity was below 10%. For the same compound, the results for the Ratio Ki (in the test filed under Cavia porcellus; in test [3]) were above 1210 and 138, respectively. Besides, the midpoint of the response in the test with PC-3 [5], the EC50, lay at 12900 nM.
The compound `COc1cccc(C2=CCC(N3CCN(c4ccccc4)CC3)CC2)c1` (configuration not stated) showed a Ki in test [1] of 460 nM. For the same compound, the Activity with PC-3 [2] is on record as below 10%.
As for `Fc1cccc(F)c1[C@H]1CC[C@H](N2CCN(c3ccccn3)CC2)CC1`, the results for the Ki in test [1], in test [4] and in test [6] were 106 nM, 190 nM and 138 nM, respectively. Further, the Activity in the test on PC-3 [2] is on record as below 10%. The values for the Ratio Ki (in the test filed under Cavia porcellus; in test [3]) were 1.8 and 1.2, respectively.
As for `CCCN(CCC)CCc1ccc(OC)c(OCCc2ccccc2)c1`, the Activity with PC-3 [2] is recorded as below 10%. In the test on PC-3 [5], this compound had an EC50 of 47000 nM. Further, the Ki in test [6] amounted to 212 nM.
On to `CC(C(O)c1ccc(O)cc1)N1CCC(Cc2ccccc2)CC1` (racemic) [IFENPRODIL], for which the Ki in test [1] stood at 16.4 nM; in test [6], 2.3 nM. The Activity in the test with PC-3 [2] is reported as below 10%. The same compound came in with an EC50 in the test on PC-3 [5] of 25800 nM.
In the case of `CC(C)=CCN1CC[C@]2(C)c3cc(O)ccc3C[C@H]1[C@H]2C` [(+)-PENTAZOCINE], the results for the Ki in test [1] and in test [6] were above 10 nM and 1860 nM, respectively. Further, the Activity in the test on PC-3 [2] is reported as below 10%. Moreover, the EC50 in the test with PC-3 [5] was found to be 86900 nM.
As for `COc1cccc(C2=CCC(N3CCN(c4ccccn4)CC3)CC2)c1` (configuration not stated), the inhibitory constant (Ki) in test [1] stood at 2640 nM; in test [4], 220 nM. For the same compound, the Activity in the test with PC-3 [2] is listed as below 10%.
`Fc1cccc(F)c1[C@H]1CC[C@@H](N2CCN(c3ccccn3)CC2)CC1`: the Ki in test [1] came to 140 nM; in test [4], 5170 nM; in test [6] it was 440 nM. Besides, the Activity in the test with PC-3 [2] is below 10%. For the same compound, the Ratio Ki came to 37 in the test listed under Cavia porcellus and 3 in test [3]. Also, the EC50 in the test on PC-3 [5] stood at 37300 nM.
In the case of `COc1ccc([C@H]2CC[C@H](N3CCN(c4ccccn4)CC3)CC2)cc1`, the Ki was determined as 71.6 nM in test [1], 291 nM in test [4] and 222 nM in test [6]. The Activity with PC-3 [2] is listed as below 10%. In addition, the Ratio Ki in the test listed under Cavia porcellus was determined as 4; in test [3] it was 3.
